Values after ≈ are worked out from the molar mass of the structure shown.
How the values were obtained:
[1] = Ratio of the cytotoxicities against drug induced aerobic Walker cells and chinese hamster ovary fibroblast line AA8; type: functional
Method in brief: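 IC50 in AA8 divided by IC50 in Walker 256 (WS) cells. Walker cells were seeded at 225 cells/0.15 mL with continuous aerobic drug exposure over 4 days, read by MTT. Ratios are interexperiment means.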

[2] = test system: CHO-AA8; assay: Aerobic cytotoxicity was assessed in a growth inhibition assay using log phase cultures of the chinese hamster ovary fibroblast line AA8; type: functional, cell-based
Method in brief: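 AA8 Chinese hamster ovary cells seeded at 200 cells/well, grown 24 h, then exposed 18 h to five 2-fold serial dilutions in duplicate. Drug washed out, cells grown a further 78 h, density read by methylene blue staining. IC50 = concentration giving 50% growth inhibition versus controls. Values are means ± SEM.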

[3] = Tested for hypersensitivity factor which is the ratio of cytotoxicities against aerobic UV4 cells and chinese hamster ovary fibroblast line AA8
[4] = test system: UV4; assay: Tested for the product of drug concentration and exposure time required to reduce UV4 cell survival to 10% under hypoxic condition by clonogenic assay
[5] = Solubility (alpha-MEM culture medium, containing 5% fetal calf serum); type: physicochemical; conditions: alpha-MEM culture medium with 5% fetal calf serum; read-out: S
Method in brief: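 Solubility (mM) in α-MEM with 5% fetal calf serum, measured at ambient temperature by UV spectroscopy.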

[6] = test system: UV4; assay: The ratio of the cytotoxicities against UV4 cell line in the air and N2 was measured using clonogenic assay; type: functional, Cricetulus griseus
Method in brief: (§1)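 UV4 cells (10^6/mL, stirred 10 mL suspensions) were gassed with 5% CO2 in air or in N2 after 60 min pre-equilibration, with clonogenic survival sampled over time. Concentrations giving similar kill rates under each gas were chosen. Ratio = CT10(air)/CT10(N2). Mean ± SEM of separate experiments.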

[7] = The ratio of the cytotoxicities against UV4 cell line in the air and N2 was measured using clonogenic assay.; type: functional; method in brief: as §1

| Compound | IC50 ratio [1] | IC50 ([2]; Cricetulus griseus, CHO-AA8) | IC50 ratio [3] | CT10 [4] | solubility [5] | CT10 ratio [6] | IC50 ([2]; cho-aa8) | CT10 ratio [7] |
| --- | --- | --- | --- | --- | --- | --- | --- | --- |
| NC(=O)c1cc(N(CCI)CCI)c([N+](=O)[O-])cc1[N+](=O)[O-] | 5.2 | 34 µM | 2.6 | 4.4 µM·h | 35 µM (≈ 18.7 µg/mL) | 42 |  |  |
| NC(=O)c1cc(N(CCBr)CCBr)c([N+](=O)[O-])cc1[N+](=O)[O-] | 3.1 | 57 µM | 7.5 | 8 µM·h | 42 µM (≈ 18.5 µg/mL) | 20 |  |  |
| O=C(NCC(O)CO)c1cc(N(CCCl)CCCl)c([N+](=O)[O-])cc1[N+](=O)[O-] (stereo not given) | 1.6 | 1930 µM | 4.4 | 465 µM·h | 7400 µM (≈ 3150 µg/mL) | 8.6 |  |  |
| NC(=O)c1cc(N(CCCl)CCCl)c([N+](=O)[O-])cc1[N+](=O)[O-] | 4.1 |  | 6.8 | 95 µM·h | 190 µM (≈ 66.7 µg/mL) | 58 | 470 µM |  |
| CS(=O)(=O)OCCN(CCOS(C)(=O)=O)c1cc(C(N)=O)c([N+](=O)[O-])cc1[N+](=O)[O-] | >3 |  | >4 | 70 µM·h | 530 µM (≈ 249 µg/mL) | 17 |  |  |
| O=C(c1cc(N(CCCl)CCCl)c([N+](=O)[O-])cc1[N+](=O)[O-])N1CCOCC1 | 4.1 | 240 µM | 23 | 125 µM·h | 30 µM (≈ 12.6 µg/mL) | 1.3 |  |  |
| O=C(O)CCNC(=O)c1cc(N(CCCl)CCCl)c([N+](=O)[O-])cc1[N+](=O)[O-] | 1.5 | 6100 µM | 1.1 | 12000 µM·h | 11000 µM (≈ 4660 µg/mL) | 2.3 |  |  |
| CS(=O)(=O)OCCN(CCCl)c1cc(C(N)=O)c([N+](=O)[O-])cc1[N+](=O)[O-] | 6 | 945 µM | 13 | 48 µM·h | 840 µM (≈ 345 µg/mL) |  |  | 60 |
| C[N+](C)([O-])CCNC(=O)c1cc(N(CCCl)CCCl)c([N+](=O)[O-])cc1[N+](=O)[O-] | 2.3 | 7290 µM | 1.7 | 4500 µM·h | > 42000 µM | 8 |  |  |
| NC(=S)c1cc(N(CCCl)CCCl)c([N+](=O)[O-])cc1[N+](=O)[O-] | >1 | > 25 µM | >2 | 19 µM·h | 38 µM (≈ 14 µg/mL) | >3 |  |  |
| CS(=O)(=O)NS(=O)(=O)c1cc(N(CCCl)CCCl)c([N+](=O)[O-])cc1[N+](=O)[O-] | 1.5 | 466 µM | 1 | 980 µM·h | 32000 µM (≈ 14900 µg/mL) | 5.2 |  |  |
| CN(C)CCNC(=O)c1cc(N(CCCl)CCCl)c([N+](=O)[O-])cc1[N+](=O)[O-] | 5.6 | 220 µM | 3.9 | 21 µM·h | 35000 µM (≈ 14800 µg/mL) | 60 |  |  |
| O=C(NCCO)c1cc(N(CCCl)CCCl)c([N+](=O)[O-])cc1[N+](=O)[O-] |  | > 100 µM |  |  | 100 µM (≈ 39.5 µg/mL) |  |  |  |
| N#Cc1cc(N(CCCl)CCCl)c([N+](=O)[O-])cc1[N+](=O)[O-] | 3.2 | 24 µM | 6.8 | 10 µM·h | 120 µM (≈ 40 µg/mL) | 8.5 |  |  |
| NC(=O)c1cc(NCCCl)c([N+](=O)[O-])cc1[N+](=O)[O-] | 380 | 748 µM | 1.4 |  |  |  |  |  |
| O=C(NCCN1CCOCC1)c1cc(N(CCCl)CCCl)c([N+](=O)[O-])cc1[N+](=O)[O-] | 3.7 | 920 µM | 3 | 83 µM·h | 4700 µM (≈ 2180 µg/mL) | 45 |  |  |
| CCN(CCCl)c1cc(C(N)=O)c([N+](=O)[O-])cc1[N+](=O)[O-] | >1 | > 97 µM |  | > 300 µM·h | 160 µM (≈ 50.7 µg/mL) |  |  |  |
| NS(=O)(=O)c1cc(N(CCCl)CCCl)c([N+](=O)[O-])cc1[N+](=O)[O-] | 1.7 | 2 µM | 1.5 | 5.7 µM·h | 160 µM (≈ 62 µg/mL) | 2.1 |  |  |
| CNC(=O)c1cc(N(CCCl)CCCl)c([N+](=O)[O-])cc1[N+](=O)[O-] |  | > 100 µM |  | > 360 µM·h | 200 µM (≈ 73 µg/mL) |  |  |  |
| CN(C)C(=O)c1cc(N(CCCl)CCCl)c([N+](=O)[O-])cc1[N+](=O)[O-] | <0.3 | 310 µM | 1.4 | 250 µM·h | 130 µM (≈ 49.3 µg/mL) | >20 |  |  |
| O=C(O)c1cc(N(CCCl)CCCl)c([N+](=O)[O-])cc1[N+](=O)[O-] | 4.7 | 10600 µM | 1.4 | 19000 µM·h | 18000 µM (≈ 6340 µg/mL) |  |  | >1.2 |
| O=C(c1cc(N2CC2)c([N+](=O)[O-])cc1[N+](=O)[O-])N1CCOCC1 | 800 | 694 µM | 330 | 30 µM·h |  | 1.7 |  |  |
| CCN(CCCl)c1cc(C(=O)NCCN(C)C)c([N+](=O)[O-])cc1[N+](=O)[O-] | 5 | 570 µM | 1.9 | 390 µM·h | > 38000 µM | 3.5 |  |  |
| NC(=O)c1cc(N2CC2)c([N+](=O)[O-])cc1[N+](=O)[O-] [TRETAZICAR] | 37000 | 563 µM | 50 | 225 µM·h | 7900 µM (≈ 1990 µg/mL) | 3.6 |  |  |

— ChEMBL document CHEMBL1127572, “Hypoxia-selective antitumor agents. 9. Structure-activity relationships for hypoxia-selective cytotoxicity among analogues of 5-[N,N-bis(2-chloroethyl)amino]-2,4-dinitrobenzamide” (J Med Chem, 1994)
